Data taken from ChEMBL document CHEMBL3259690, “Synthesis, structure-activity relationships, and biological studies of chromenochalcones as potential antileishmanial agents” (J Med Chem, 2014).

Experiments:
[1] = tested on: Leishmania donovani; assay: Induction of apoptosis in Leishmania donovani MHOM/IN/80/Dd8 promastigotes assessed as drop in mitochondrial membrane potential at 0.78 uM after 6 hrs by JC-1 dye based flow cytometry (reference value: 5.87%); assay type: functional
[2] = tested on: Leishmania donovani; assay: Induction of apoptosis in Leishmania donovani MHOM/IN/80/Dd8 promastigotes assessed as drop in mitochondrial membrane potential at 0.78 uM after 24 hrs by JC-1 dye based flow cytometry (reference value: 5.87%); assay type: functional
[3] = Cytotoxicity against African green monkey Vero cells after 72 hrs by MTT assay; assay type: cell-based; conditions: chlorocebus sabaeus
Summary of the method: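 Vero cells at 1 × 10⁵/mL exposed to seven concentrations from 400 μM at 37 °C, 5% CO₂, for 72 h. MTT (5 mg/mL) added for 2 h at 37 °C, formazan dissolved in DMSO, absorbance read at 544 nm. CC₅₀ estimated by the Huber and Koella method; at least duplicate measurements.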

[4] = Terminal half life in Syrian golden hamster at 100 mg/kg, po administered via gavage as single dose by HPLC-UV analysis; assay type: ADME, organism-based, Mesocricetus auratus; parameters: dose 100 mg/kg, route oral; conditions: in vivo, read-out: beta t1/2 (converted)
Summary of the method: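 Male Syrian golden hamsters (100 ± 15 g) given a single oral dose of 100 mg/kg. Plasma stored at −70 °C and assayed by HPLC-UV. Concentration–time profiles analysed non-compartmentally; values mean ± SD.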

[5] = tested on: Leishmania donovani; assay: Induction of early apoptosis in Leishmania donovani MHOM/IN/80/Dd8 promastigotes at 0.78 uM after 24 hrs by Annexin V-FITC/propidium iodide staining based flow cytometry (reference value: 13.70%); assay type: functional
[6] = tested on: Leishmania donovani; assay: Induction of apoptosis in Leishmania donovani MHOM/IN/80/Dd8 promastigotes assessed as drop in mitochondrial membrane potential at 0.78 uM after 12 hrs by JC-1 dye based flow cytometry (reference value: 5.87%); assay type: functional
[7] = tested on: Leishmania donovani; assay: Antileishmanial activity against Leishmania donovani MHOM/IN/80/Dd8 amastigotes infected in syrian golden hamster assessed as decrease in parasite count in spleen at 50 mg/kg/day, po for 5 days measured on day 28 after last dose administration by giemsa staining; assay type: functional; conditions: MHOM/IN/80/Dd8, Spleen
Summary of the method: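 Golden hamsters of either sex infected intracardially with 1 × 10⁷ L. donovani Dd8 amastigotes. After 15−20 days, pretreatment spleen biopsy; animals with +1 grade infection (5−10 amastigotes/100 spleen cell nuclei) used, 5−6 per compound. Aqueous suspensions dosed IP or PO for 5−10 consecutive days starting 2 days after biopsy. Splenic biopsies on day 7 and 28 after last dose, Giemsa counts; PI = 100 − [(ANAT×100)/(INAT×TIUC)].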

[8] = tested on: J774.A1; assay: Induction of nitric oxide production in mouse J774A1 cells infected with Leishmania donovani after 24 hrs by Griess reagent based spectrophotometric analysis relative to control; assay type: functional
Summary of the method: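 Infected J774A.1 macrophages (1 × 10⁶/mL) incubated with compound for 24 h; LPS 10 μg/mL as stimulant. Supernatant mixed 1:1 with Griess reagent at room temperature, absorbance at 540 nm, nitrite reported in μM. Normal, infected-untreated and infected-treated cells compared. Two independent experiments, mean ± SD; Student's t test against infected control.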

[9] = tested on: Leishmania donovani; assay: Antileishmanial activity against extracellular promastigote form of Leishmania donovani MHOM/IN/80/Dd8 expressing firefly luciferase gene assessed as inhibition of parasitic multiplication at 25 uM after 96 hrs by luminescence analysis; assay type: functional; conditions: MHOM/IN/80/Dd8, 96 h
Summary of the method: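 Late-log luciferase-expressing Dd8 promastigotes, 5 × 10⁵/mL in complete M-199, incubated with compound at 24 °C for 96 h. Aliquot mixed with Steady Glo and luminescence read as RLU. Inhibition of multiplication taken from luciferase signal of treated versus untreated parasites.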

[10] = Stability of the compound in simulated intestinal fluid assessed as compound degradation at 10 uM by HPLC-UV analysis; assay type: physicochemical; conditions: read-out: Drug degradation
Summary of the method: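 Simulated gastric and intestinal fluids made to USP specifications. Compound at 10 μM incubated in SGF sampled at 0, 15, 30 and 60 min, and in SIF at 0, 30, 60, 90 and 120 min. Mean ± SEM.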

[11] = tested on: Syrian golden hamster; assay: Toxicity in Syrian golden hamster at 100 mg/kg, po administered via gavage as single dose; assay type: organism-based, Mesocricetus auratus; parameters: dose 100 mg/kg, route oral; conditions: in vivo
[12] = tested on: Leishmania donovani; assay: Induction of early apoptosis in Leishmania donovani MHOM/IN/80/Dd8 promastigotes at 0.78 uM after 12 hrs by Annexin V-FITC/propidium iodide staining based flow cytometry (reference value: 13.70%); assay type: functional
[13] = In vitro metabolic stability in syrian golden hamster liver S9 fraction at 10 uM in absence of NADPH; assay type: ADME, Mesocricetus auratus; conditions: s9, 10 µM
Summary of the method: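 Hamster liver S9 (2 mg/mL protein), 50 mM Tris, 20 mM MgCl₂, 2 mM NADPH preincubated 10 min, then compound added at 10 μM final (1% organic) at 37 °C in triplicate. Sampled 0−60 min; no-NADPH control sampled at 0, 15, 30 and 60 min. Quenched with ice-cold methanol, extracted by LLE. Data as % parent remaining versus 0 min; testosterone as positive control.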

[14] = Selectivity index, ratio of CC50 for African green monkey Vero cells to IC50 for Leishmania donovani MHOM/IN/80/Dd8 intracellular amastigote form expressing luciferase gene infected in mouse J774A1 cells; assay type: functional, J774.A1
Summary of the method: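 Ratio of CC₅₀ in Vero cells (72 h MTT) to IC₅₀ against luciferase-expressing amastigotes in J774A.1 macrophages (72 h luminescence).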

half-life [4]: 7.4 h
degraded at 10 µM [10]: 30%
Stability [13]: Stable
SMILES: CC(C)=CCCC1(C)C=Cc2c(ccc(C(=O)/C=C/c3cccnc3)c2O)O1 (centres undefined)
Activity [1]: 10.47%
Activity [2]: 31.88%
CC50 at 72 h [3]: 40.7 µM
Activity [5]: 30.79%
Activity [6]: 17.46%
inhibition in vivo at 50 mg/kg/day [7]: 55.4%
fold change (FC) [8]: 6.3
inhibition at 25 µM [9]: 99.8%
Activity [11]: Non-toxic
Activity [12]: 28.93%
Ratio CC50/IC50 [14]: 7.5
